What was measured:
Cavia porcellus [1] = species on record: Cavia porcellus; test: Anticholinergic activity was measured by the guinea pig ileum test; c = NA means no activity found at the doses used.; type: functional
Summary of the method: (§1)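 Guinea pig whole ileum strips in McEwan's solution, gassed with O2/CO2 95:5, 37 °C organ bath, 1 g tension. Cumulative acetylcholine concentration-response curves were run to constancy, then repeated after 15–20 min equilibration with increasing antagonist concentrations. Mean curves gave dose ratios, from which competitive antagonism and pA2 were derived.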

[2] = Cholinergic potency was expressed in terms of relative activity vs acetylcholine.; type: functional
[3] = The hydrolytic kinetics expressed as Kobs was measured at 7.4 pH at 37 degree C; type: ADME; conditions: pH 7.4
Summary of the method: (§2)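 Chemical hydrolysis in 0.5 M potassium phosphate, pH 7.4, 37 °C. Rate was followed by appearance of the acid product or loss of the quaternary salt. Where salt contained amine hydrochloride, initial concentration was taken from final acid after complete hydrolysis. Half-life was estimated from both where resolved.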

[4] = Half life period was measured at 7.4 pH from d[acid]/dt.; type: ADME; conditions: pH 7.4; summary of the method: as §2
Cavia porcellus [5] = species on record: Cavia porcellus; test: Antihistamine activity was measured by the guinea pig ileum test; c = NA means no activity found at the doses used.; type: functional
Summary of the method: (§3)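 Guinea pig ileum strips, McEwan's solution, Carbogen, 37 °C, 1 g tension. Cumulative histamine concentration-response curves were recorded before and after 15–20 min equilibration with rising antagonist concentrations. pA2 came from dose ratios of mean curves.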

Cavia porcellus [6] = species on record: Cavia porcellus; test: Anticholinergic activity was measured by the guinea pig ileum test.; type: functional; conditions: Cavia porcellus, Ileum; read-out: pA2 (converted); summary of the method: as §1
Cavia porcellus [7] = species on record: Cavia porcellus; test: Antihistamine activity was measured by the guinea pig ileum test.; type: functional; conditions: Cavia porcellus, Ileum; read-out: pA2 (converted); summary of the method: as §3
[8] = Cholinergic potency was expressed in terms of relative activity vs acetylcholine; c = NA means no activity found at the doses used.; type: functional
Felis catus [9] = species on record: Felis catus; test: acetylcholine antagonist effect of compound on cat blood pressure at concentration 5.7*10e-8 in 4 min; type: functional
Summary of the method: (§4)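 Adult cats anesthetized ip with α-chloralose (80 mg/kg) plus sodium pentobarbitone (6 mg/kg), bilaterally vagotomized, artificially respired. Carotid arterial pressure recorded. Drugs given iv via brachial vein. Acetylcholine dose giving 70-80% of maximal vasodepressor response used throughout. Test drug injected, acetylcholine response checked 1 min later, then every ~2-3 min. Value is % of control vasodepressor response to acetylcholine.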

Felis catus [10] = test: acetylcholine antagonist effect of compound on cat blood pressure at concentration 5.7*10e-8 mol/kg in 1 min; type: functional
Summary of the method: (§5)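 Adult cats under ip α-chloralose (80 mg/kg) plus pentobarbitone (6 mg/kg), bilaterally vagotomized and artificially respired. Carotid blood pressure was recorded. An iv acetylcholine dose giving 70–80% of maximal vasodepressor response was used. After iv test drug, acetylcholine responses were checked at 1 min and then every 2–3 min and expressed as % of control. Doses were given in mol/kg, escalating after recovery.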

Felis catus [11] = species on record: Felis catus; test: acetylcholine antagonist effect of compound on cat blood pressure at concentration 5.7*10e-7 in 15 min; type: functional; summary of the method: as §5
Felis catus [12] = species on record: Felis catus; test: acetylcholine antagonist effect of compound on cat blood pressure at concentration 5.7*10e-7 in 12 min; type: functional; summary of the method: as §5
Felis catus [13] = species on record: Felis catus; test: acetylcholine antagonist effect of compound on cat blood pressure at concentration 5.7*10e-7 in 6 min; type: functional; summary of the method: as §5
Felis catus [14] = species on record: Felis catus; test: acetylcholine antagonist effect of compound on cat blood pressure at concentration 5.4*10e-8 in 2 min
Felis catus [15] = species on record: Felis catus; test: acetylcholine antagonist effect of compound on cat blood pressure at concentration 5.7*10e-8 in 10 min; type: functional; summary of the method: as §5
Felis catus [16] = species on record: Felis catus; test: acetylcholine antagonist effect of compound on cat blood pressure at concentration 5.7*10e-8 in 8 min; type: functional; summary of the method: as §4
Felis catus [17] = species on record: Felis catus; test: acetylcholine antagonist effect of compound on cat blood pressure at concentration 5.7*10e-7 in 24 min; type: functional; summary of the method: as §5
Felis catus [18] = species on record: Felis catus; test: acetylcholine antagonist effect of compound on cat blood pressure at concentration 5.7*10e-7 in 21 min; type: functional; summary of the method: as §5
Felis catus [19] = species on record: Felis catus; test: acetylcholine antagonist effect of compound on cat blood pressure at concentration 5.7*10e-8 in 6 min; type: functional; summary of the method: as §4
Felis catus [20] = species on record: Felis catus; test: acetylcholine antagonist effect of compound on cat blood pressure at concentration 5.7*10e-7 in 3 min; type: functional; summary of the method: as §5
Felis catus [21] = species on record: Felis catus; test: acetylcholine antagonist effect of compound on cat blood pressure at concentration 5.7*10e-7 in 1 min; type: functional; summary of the method: as §5
Felis catus [22] = species on record: Felis catus; test: acetylcholine antagonist effect of compound on cat blood pressure at concentration 5.7*10e-7 in 9 min; type: functional; summary of the method: as §5
Felis catus [23] = species on record: Felis catus; test: acetylcholine antagonist effect of compound on cat blood pressure at concentration 5.7*10e-7 in 18 min; type: functional; summary of the method: as §5
Felis catus [24] = species on record: Felis catus; test: acetylcholine antagonist effect of compound on cat blood pressure at concentration 5.7*10e-8 in 9 min; type: functional; summary of the method: as §4
Felis catus [25] = species on record: Felis catus; test: acetylcholine antagonist effect of compound on cat blood pressure at concentration 5.7*10e-8 in 7 min; type: functional; summary of the method: as §4
Felis catus [26] = species on record: Felis catus; test: acetylcholine antagonist effect of compound on cat blood pressure at concentration 5.7*10e-8 in 3 min; type: functional; summary of the method: as §5
Cavia porcellus [27] = species on record: Cavia porcellus; test: Anticholinergic activity was measured by the guinea pig ileum test; type: functional; conditions: read-out: pA2 (converted); summary of the method: as §1
Felis catus [28] = species on record: Felis catus; test: acetylcholine antagonist effect of compound on cat blood pressure at concentration 5.7*10e-7 in 27 min; type: functional; summary of the method: as §5
Felis catus [29] = species on record: Felis catus; test: acetylcholine antagonist effect of compound on cat blood pressure at concentration 5.7*10e-7 in 31 min; type: functional; summary of the method: as §5
Felis catus [30] = species on record: Felis catus; test: acetylcholine antagonist effect of compound on cat blood pressure at concentration 5.7*10e-7 in 22 min; type: functional; summary of the method: as §5
Felis catus [31] = species on record: Felis catus; test: acetylcholine antagonist effect of compound on cat blood pressure at concentration 5.7*10e-8 in 5 min; type: functional; summary of the method: as §4
Felis catus [32] = species on record: Felis catus; test: acetylcholine antagonist effect of compound on cat blood pressure at concentration 5.7*10e-7 in 37 min; type: functional; summary of the method: as §5
Canis familiaris = species on record: Canis familiaris; test: The hydrolytic kinetics expressed as Kobs was measured in dog plasma at 37 degree C; type: ADME, Canis lupus familiaris
Summary of the method: (§6)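 Fresh dog blood was centrifuged and the upper layer filtered through 0.8 and 0.2 µm membranes. 2 mL plasma samples with gentisic acid internal standard were incubated. 5 µL aliquots taken at intervals were assayed against acid standard curves in methanol. Rates came from acid appearance or quaternary salt loss.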

[33] = Half life period was measured at 37 degree C in dog plasma from d[quant]/dt.; type: ADME, Canis lupus familiaris; summary of the method: as §6

SMILES: CC[N+](CC)(CC)COC(C)=O
- pA2 (Cavia porcellus [1]): No activity

SMILES: CCC(C)C(=O)OC[N+]12CCC(CC1)CC2 (configuration not stated)
- Activity [2]: 1
- pA2 (Cavia porcellus [1]): No activity

SMILES: CC(C(=O)OC[N+]1(C)CCCC1)(c1ccccc1)c1ccccc1.[Cl-]
- K obs [3]: 0.000193 min⁻¹
- half-life [4]: 3600 min
- pA2 (Cavia porcellus [5]): No activity
- Kb (Cavia porcellus [6]): 3.98 nM

SMILES: CC[N+](CC)(CC)COC(=O)C1(c2ccccc2)CCCC1
- pA2 (Cavia porcellus [5]): No activity
- Kb (Cavia porcellus [6]): 79.4 nM

SMILES: CC[N+](CC)(CC)COC(=O)C(c1ccccc1)C1CCCC1 (configuration not stated)
- Kb (Cavia porcellus [6]): 3.16 nM
- Kb (Cavia porcellus [7]): 50.1 nM

SMILES: Cn1cc[n+](COC(=O)C23CC4CC(CC(C4)C2)C3)c1
- Activity [8]: No activity
- Kb (Cavia porcellus [6]): 2000 nM
- Kb (Cavia porcellus [7]): 5010 nM

SMILES: C[N+]1(COC(=O)C23CC4CC(CC(C4)C2)C3)CCCC1
- Kb (Cavia porcellus [6]): 126 nM

SMILES: CC[N+](CC)(CC)COC(=O)C(c1ccccc1)C1CCCCC1.[Cl-] (configuration not stated)
- Response (Felis catus [9]): 50%
- Response (Felis catus [10]): 0%
- Response (Felis catus [11]): 60%
- Response (Felis catus [12]): 43%
- Response (Felis catus [13]): 0%
- Response (Felis catus [14]): 0%
- Response (Felis catus [15]): 100%
- Response (Felis catus [16]): 83%
- Response (Felis catus [17]): 100%
- Response (Felis catus [18]): 93%
- Response (Felis catus [19]): 67%
- Response (Felis catus [20]): 0%
- Response (Felis catus [21]): 0%
- Response (Felis catus [22]): 0%
- Response (Felis catus [23]): 78%
- Kb (Cavia porcellus [6]): 2.51 nM
- Kb (Cavia porcellus [7]): 2000 nM

SMILES: CC1CCC[N+]1(C)COC(=O)C(c1ccccc1)C1CCCC1 (configuration not stated)
- Kb (Cavia porcellus [6]): 0.501 nM
- Kb (Cavia porcellus [7]): 12.6 nM

SMILES: CC[N+](CC)(CC)COC(=O)C(c1ccccc1)C1CCCC1.[Cl-] (configuration not stated)
- Response (Felis catus [24]): 100%
- K obs [3]: 0.000361 min⁻¹
- Response (Felis catus [10]): 0%
- Response (Felis catus [11]): 36%
- Response (Felis catus [25]): 82%
- Response (Felis catus [12]): 18%
- Response (Felis catus [26]): 18%
- Kb (Cavia porcellus [27]): 7.94 nM
- Response (Felis catus [13]): 0%
- half-life [4]: 1920 min
- Response (Felis catus [28]): 73%
- Response (Felis catus [20]): 0%
- Response (Felis catus [21]): 0%
- Response (Felis catus [29]): 95%
- Response (Felis catus [23]): 55%
- Response (Felis catus [30]): 65%
- Response (Felis catus [31]): 55%
- Response (Felis catus [32]): 100%

SMILES: CC[N+](CC)(CC)COC(=O)C1(c2ccccc2)CC1.[Cl-]
- K obs [3]: 0.00055 min⁻¹
- half-life [4]: 1260 min
- pA2 (Cavia porcellus [1]): No activity

SMILES: C[N+]1(COC(=O)C2(c3ccccc3)CCCC2)CCCC1.[Cl-]
- K obs [3]: 0.000181 min⁻¹
- half-life [4]: 3840 min
- pA2 (Cavia porcellus [5]): No activity
- Kb (Cavia porcellus [6]): 50.1 nM

SMILES: C[N+]1(COC(=O)Cc2ccccc2)CCOCC1.[Cl-]
- K obs (Canis familiaris): 1.73 min⁻¹
- half-life [4]: 480 min
- half-life [33]: 240 min

Source: ChEMBL document CHEMBL1121584, “Soft drugs. 3. A new class of anticholinergic agents” (J Med Chem, 1980)
